WT yeast gro inh: growth inhibition of WT strain, primary screen, mitochondrial fusion inhibitor project, WT and mutant strains, chemical genetic; mitochondrial fusion phenotypic screen; inhibition, % at 10 µM; 190,000 tested, 2.1% active; AID 1362, 2008; in the data active = inhibition above about 58%; tested in S. cerevisiae
KCC2 mod: KCC2 cotransporter modulators, thallium flux, primary screen, cell-based, HEK293 KCC2, FluoZin-2 fluorescence, MLSMR. B-score of Tl+ flux slope (higher = more flux/activation; lower = inhibition) at 10 µM. AID 1456, 2008. Solute carrier family 12 member 5 (Homo sapiens), Q9H2X9. KCC2 cells, thallium flux FluoZin-2 fluorescence. 190,000 tested, 2.2% active;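 active = thallium flux slope and its plate-corrected score both differing from the plate sample mean at a set confidence after two filtering rounds, in either direction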;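 also: slope of fluorescence scaled to starting intensity during 10 to 20 s after thallium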
BB579 growth dn: growth inhibitors of yeast BB579 in restrictive medium, primary screen, yeast lifespan-shortening project, S. cerevisiae. OD615, 48 h. 140,000 tested, 0.51% active. inhibition, % at 10 µM;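 active = inhibition above a set limit, 3 SD over the mean compound inhibition, cut at about 44% in these data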
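Test system: S. cerevisiae DeaD strain BB579 yeast; Medium: restrictive CSMM-D medium; Compound: one dose, 10 µM compound with 0.25% DMSO; Incubation: 4 h cell preincubation, 48 h compound exposure, 30 °C humidified; Signal: OD at 615 nm; Benchmarks: amphotericin B at 10 µg/mL as positive control.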
RAM network inh: inhibitors of the yeast RAM network, primary screen, dse1pr::URA3 reporter, 5-FOA selection; S. cerevisiae dse1pr::URA3 reporter, 5-FOA growth OD615, 2 d; analog-sensitive cbk1-as2 kinase mutant strain; inhibition, % at 50 µM; 190,000 tested, 1.8% active; AID 868, 2007;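 active = inhibition above a set limit, 3 SD over mean compound inhibition, cut at about 8.4% in these data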;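 also: 0% = DMSO-only wells with no growth and 100% = 10 µM 1-NA-PP1 full growth; inhibition rescues growth on 5-FOA so higher OD means more RAM inhibition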
Yeast life ext: compounds extending yeast replicative lifespan, primary screen, S. cerevisiae, OD615; S. cerevisiae growth with nicotinamide; deaD strain in restrictive glucose medium; inhibition of the nicotinamide effect, % at 10 µM; 130,000 tested, 0.68% active; AID 775, 2007;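 active = inhibition above a set limit, placed 3 SD over the median of all compounds, cut at about 26% in these data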;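 also: 0% = nicotinamide-treated wells and 100% = cells grown without nicotinamide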
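System: DeaD-strain S. cerevisiae / Buffer or medium: CSMM-D, restrictive glucose (dextrose) synthetic minimal medium / Probe or stimulus: nicotinamide, 1.5 mM, co-present with compound / Compound: one concentration, 10 µM, DMSO 0.25% / Incubation: 48 h compound exposure at 30 °C, humidified / Technique: optical density (absorbance) at 615 nm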
Numbers without * were called inactive; . = not tested or not shown. This is a sample that favours compounds with a hit; in the whole collection about 5.5% have one here.

SMILES	WT yeast gro inh	KCC2 mod	BB579 growth dn	RAM network inh	Yeast life ext
OCCC1CN(Cc2ccccc2OC2CCCC2)CCN1Cc1ccsc1 (configuration not stated)	13	-0.68	.	0	.
Cc1onc(-c2c(F)cccc2Cl)c1C(=O)OCC(=O)c1c(N)n(C)c(=O)n(C)c1=O	-10	-1.1	.	1	.
Cc1ccc(Nc2cc(-n3nc(C)cc3C)ncn2)c(C)c1	25	-1.5	8	9.1*	-13
CSCCC(NC(=O)c1ccccc1)C(=O)N/N=C(\C)c1ccccc1 (configuration not stated)	-2	0.1	-24	0	6
COc1cccc(CC2(CO)CCCN(Cc3cc4ccccc4[nH]3)C2)c1 (configuration not stated)	16	0.079	.	1	.
C/C(=N\O)C(=O)NCCN1CCCCC1	0	0.43	-36	2	12
O=c1c2oc3ccccc3c2[nH]c(=S)n1-c1ccc(F)cc1	27	1.7	.	4	.
CCOC(=O)c1c(C)[nH]c(C)c1C(=O)COC(=O)c1ccc(S(=O)(=O)N(CC)CC)cc1	0	-0.22	-38	8.7*	-13
CN(C)CCNC(=O)C12CC3(C)CC(C)(CC(C)(C3)C1)C2	-19	0.91	-49	3	4
Cc1[nH]c2ccccc2c1/C=C(\C#N)C(=O)NC(C)c1ccccc1 (configuration not stated)	85*	0.97	3	2	-33
CC(C)c1ccc(OCC(=O)NC(=S)Nc2ccc3c4c(cccc24)CC3)cc1	5	0.43	-35	9.1*	-15
OCCCNC(=S)Nc1ccc(Oc2ccccc2)cc1	-1	-1.1	-11	2	-4
COC(=O)c1c(NC(=S)Nc2ccc(F)cc2[N+](=O)[O-])sc2c1CCCCC2	-13	20*	-15	2	1
CC(=O)Nc1ccc(S(=O)(=O)NCC(=O)OC(C)c2ccccc2Cl)cc1 (configuration not stated)	-10	-1	11	1	-1
CCC(C)(C)NC(=O)c1cc([N+](=O)[O-])ccc1N1CCOCC1	19	0.98	-35	3	-1
COCCn1c(SCC(=O)c2ccccc2)nc2ccccc2c1=O	0	-0.87	.	9.8*	.
CC(C)(C)c1ccc(OCc2ccc(C(=O)N/N=C/c3ccc(O)c(O)c3)cc2)cc1	-5	-0.035	.	2	.
CCC(=O)N1CCN(c2ccccc2NC(=O)COc2cc(C)ccc2C(C)C)CC1	67*	-0.72	-29	7	1
CCOC(=O)c1cnc(-n2nc(C)cc2C)nc1NC1CCCCC1	82*	.	98*	-2	-13
O=c1c2cn[nH]c2nc(SCc2ccccc2F)n1-c1ccc(Br)cc1	79*	-2.1	-67	4	-2
O=C(CSc1nnc(-c2ccccc2)n1C1CCCCC1)N1CCCC1	7	-0.38	-15	0	-6
Cc1onc(-c2ccccc2Cl)c1C(=O)Nc1cccc(-c2cn3cccnc3n2)c1	.	-1.5	-44	9.0*	-4
CC(=O)c1cc(C#N)c(N2CCCC2)nc1C	-2	1.1	.	2	.
CCOC(=O)CC(=O)CSc1nc(-c2cccnc2)cc(C)c1C#N	60*	.	-20	2	-12
O=C(Oc1ccccc1/C=C\C(=O)c1cc2ccccc2o1)c1cccc(F)c1	38	-0.05	-12	10*	0
SMILES	WT yeast gro inh	KCC2 mod	BB579 growth dn	RAM network inh	Yeast life ext
O=[N+]([O-])c1cc(S(=O)(=O)N2CCCC2)ccc1O	-9	0.69	-20	0	3
CSC(=S)N/N=C/c1ccc(N(C)C)cc1	66	61*	.	1	.
Cc1ccc2c(c1)C(=O)c1ccccc1CS2=O (configuration not stated)	-22	-0.25	-24	2	-1
[O-][n+]1c2c(c3c4non(O)c4ccc31)CCCC2	76	-1	6	4	-14
CCOC(=O)c1c(C)oc2c1c(C(c1ccccc1)N1CCOCC1)c(O)c1ccccc12 (configuration not stated)	67*	-0.036	-23	3	24
COC(=O)c1cc(-c2cccs2)[nH]n1	-20	-0.12	.	1	.
CCc1nn2c(NCCOC)cc(C)nc2c1-c1ccc(F)cc1	20	-0.76	.	2	.
[O-]/C(=C(\C(=S)Nc1cccc2ccccc12)[n+]1ccccc1)c1ccc2c(c1)OCCO2	21	.	-23	2	-5
COc1ccc(CCNC(=O)Cn2cnc3c(cnn3-c3ccccc3Cl)c2=O)cc1OC	-13	.	0	0	-4
Cc1ccccc1-c1nnn(CC(=O)Nc2ccc3c(c2)OCO3)n1	9	0.12	.	4	.
Nc1c(C(=O)Nc2ccccc2F)sc2nc(-c3ccco3)ccc12	-3	-0.046	-73	9.2*	-1
CSCCC(NC(=O)c1ccc(Cl)cc1)C(=O)OCC(=O)Nc1cc(Cl)ccc1C (configuration not stated)	23	-1.6	3	10*	-2
CCOc1ccc(-c2noc(CCCC(N)=O)n2)cc1OC	-9	1.1	-11	0	-21
O=C(Nc1cccc(Cl)c1)C1C2CCC3C(CCC21)C3(Cl)Cl (configuration not stated)	80*	0.046	-8	1	-1
Cc1ccccc1-n1nnnc1Sc1nnnn1-c1ccccc1	-7	-0.55	-6	0	39*
CCOC(=O)c1c(NC(=O)C(Sc2ccccc2)c2ccccc2)sc(C(=O)N(C)C)c1C (configuration not stated)	19	-0.34	-21	10*	3
COC(=O)c1c(NC(C)=O)sc(Cc2ccccc2)c1C	9	.	-27	6	-10
S=C1CCSc2ccc(Cl)cc2N1	6	9.8*	-35	1	-18
CCn1c(=O)c(C(=O)Nc2ccsc2C(=O)OC)c(O)c2ccccc21	9	0.11	-9	2	9
COc1ccc(NC(=S)NCCc2ccc(Cl)cc2)c(OC)c1	67*	2	-28	0	-6
Cc1cccc(OCC(=O)NC(=S)N2CCCc3ccccc32)c1	-5	23*	-66	2	-21
Cc1oc(-c2ccccc2)cc1C(=O)Nc1cccc(/C=C\C(=O)O)c1	0	-0.94	.	8.5*	.
COc1ccc(/C=C/c2nc(-c3ccccc3O)n(-c3ccccc3)n2)cc1	7	0.16	-45	1	-1
Cc1sc2nc(C(C)Sc3n[nH]c(N)n3)[nH]c(=O)c2c1C (configuration not stated)	-19	-0.59	.	1	.
COc1ccc(NC(=O)COC(=O)Cc2ccc(-c3ccccc3)cc2)c(OC)c1	-1	0.074	-21	7	0
CCC(C)c1ccc(NC(=O)COc2c(F)c(F)c(C(F)(F)F)c(F)c2F)cc1 (configuration not stated)	70*	0.37	-32	10*	8
Cc1ccc(C)n1-c1ccc(C(=O)N/N=C/c2ccncc2)cc1	3	1.4	.	1	.
Cc1nc(C)c(-c2csc(Nc3ccc(F)cc3)n2)s1	73*	-0.25	.	1	.
